ChEMBL document CHEMBL4477243, “Discovery and SAR of a novel series of potent, CNS penetrant M4 PAMs based on a non-enolizable ketone core: Challenges in disposition” (Bioorg Med Chem Lett, 2016)
pEC50: −log10 of the molar value. Activity calls are given as the source filed them. The calls are words filed in the database; no cut-off is given here.

Tests used:
[1] = Ratio of drug level in Sprague-Dawley rat brain to plasma at 0.2 to 0.25 mg/kg, iv administered as cassette dose measured 0.25 hrs post dose; assay type: ADME, organism-based; conditions: brain and plasma
In short: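 Male Sprague-Dawley rats (n=1) received an IV cassette dose of 0.20-0.25 mg/kg. Brain and plasma sampled 0.25 hr post-administration. Total brain:plasma partition coefficient (Kp) measured; unbound coefficient (Kp,uu) calculated.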

[2] = target: T1, Muscarinic acetylcholine receptor M4 (Homo sapiens) (UniProt P08173); assay: Positive allosteric modulation activity at human M4 receptor expressed in CHO cells co-expressing Gqi5 protein assessed as potentiation of EC20 acetyl choline-induced response by calcium mobilization assay relative to acetylcholine; assay type: functional, cell-based
T1 sequence (whole entry): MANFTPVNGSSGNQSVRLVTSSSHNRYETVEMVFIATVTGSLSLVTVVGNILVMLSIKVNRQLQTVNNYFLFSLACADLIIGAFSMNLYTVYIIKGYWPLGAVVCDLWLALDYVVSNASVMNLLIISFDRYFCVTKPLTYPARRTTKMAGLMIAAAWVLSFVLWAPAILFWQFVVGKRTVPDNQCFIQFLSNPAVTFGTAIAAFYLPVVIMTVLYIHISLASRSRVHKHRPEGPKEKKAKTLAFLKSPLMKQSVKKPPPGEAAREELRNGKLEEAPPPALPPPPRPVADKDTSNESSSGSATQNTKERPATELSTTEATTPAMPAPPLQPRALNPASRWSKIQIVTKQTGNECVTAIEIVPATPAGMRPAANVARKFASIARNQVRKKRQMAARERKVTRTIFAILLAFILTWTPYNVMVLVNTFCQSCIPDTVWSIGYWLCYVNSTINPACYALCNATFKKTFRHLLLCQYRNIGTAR
In short: (§1)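 Calcium mobilization in CHO cells stably co-expressing human or rat M4 with the chimeric Gqi5 protein. Test compound given with a fixed EC20 concentration of acetylcholine. Potency reported as EC50; efficacy as % of the acetylcholine maximum. Means of three independent experiments, each in triplicate.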

Cytochrome P450 1A2 = target: T2, Cytochrome P450 1A2 (Homo sapiens, UniProt P05177); assay: Inhibition of CYP1A2 (unknown origin); assay type: ADME
T2 sequence (P05177 whole entry): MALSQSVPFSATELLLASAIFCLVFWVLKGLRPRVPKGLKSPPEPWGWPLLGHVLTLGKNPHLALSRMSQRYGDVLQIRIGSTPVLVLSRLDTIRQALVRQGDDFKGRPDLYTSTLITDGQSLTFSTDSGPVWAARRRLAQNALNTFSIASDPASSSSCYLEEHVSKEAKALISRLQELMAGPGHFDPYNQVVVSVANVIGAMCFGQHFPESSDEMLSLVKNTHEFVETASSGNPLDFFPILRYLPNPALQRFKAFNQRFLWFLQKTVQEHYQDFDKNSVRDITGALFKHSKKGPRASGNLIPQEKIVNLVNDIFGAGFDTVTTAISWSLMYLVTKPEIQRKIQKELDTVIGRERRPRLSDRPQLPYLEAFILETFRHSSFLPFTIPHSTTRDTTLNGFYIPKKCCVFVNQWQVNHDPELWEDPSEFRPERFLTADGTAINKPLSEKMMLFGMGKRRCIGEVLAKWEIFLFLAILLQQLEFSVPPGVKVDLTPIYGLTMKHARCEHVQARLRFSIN

Cytochrome P450 = assay: Inhibition of Cytochrome P450 (unknown origin); assay type: ADME, protein assay; conditions: human
[3] = Selectivity ratio of EC50 for rat M4 receptor expressed in CHO cells co-expressing Gqi5 protein to EC50 for human M4 receptor expressed in CHO cells co-expressing Gqi5 protein; assay type: cell-based
[4] = target: T3, Muscarinic acetylcholine receptor M4 (Rattus norvegicus, UniProt P08485); assay: Positive allosteric modulation activity at rat M4 receptor expressed in CHO cells co-expressing Gqi5 protein assessed as potentiation of EC20 acetyl choline-induced response by calcium mobilization assay; assay type: functional, cell-based; conditions: for pEC50: read-out: EC50; in short: as §1
T3 sequence (P08485 whole entry): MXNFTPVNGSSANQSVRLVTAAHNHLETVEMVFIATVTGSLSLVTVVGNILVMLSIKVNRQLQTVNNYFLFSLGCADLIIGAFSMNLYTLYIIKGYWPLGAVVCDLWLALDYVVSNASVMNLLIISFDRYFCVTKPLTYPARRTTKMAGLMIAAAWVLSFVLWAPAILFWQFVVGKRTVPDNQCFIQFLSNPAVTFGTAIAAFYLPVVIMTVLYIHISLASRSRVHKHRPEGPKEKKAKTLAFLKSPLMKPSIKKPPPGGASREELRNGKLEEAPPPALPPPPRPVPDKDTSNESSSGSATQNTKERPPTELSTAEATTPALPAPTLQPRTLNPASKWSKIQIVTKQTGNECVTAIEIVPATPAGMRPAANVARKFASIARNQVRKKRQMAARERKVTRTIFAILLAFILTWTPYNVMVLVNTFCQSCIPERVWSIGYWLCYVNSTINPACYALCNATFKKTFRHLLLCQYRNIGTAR

[5] = Drug metabolism in cryopreserved rat hepatocytes assessed as secondary alcohol 18 formation; assay type: ADME, cell-based, Hepatocyte
[6] = Fraction unbound in human plasma; assay type: ADME, cell-free
In short: (§2)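 Plasma protein binding, reported as fraction unbound in rat and human plasma. Single experiment (n=1) run in triplicate.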

[7] = Fraction unbound in rat plasma; assay type: ADME, cell-free; in short: as §2
[8] = target: T4, Muscarinic acetylcholine receptor M4 (Rattus norvegicus) (UniProt P08485); assay: Positive allosteric modulation activity at rat M4 receptor expressed in CHO cells co-expressing Gqi5 protein assessed as potentiation of EC20 acetyl choline-induced response by calcium mobilization assay relative to acetylcholine; assay type: functional, cell-based; in short: as §1
T4 sequence (whole entry): T3 sequence (P08485 whole entry)

[9] = target: T5, Muscarinic acetylcholine receptor M4 (Homo sapiens, UniProt P08173); assay: Positive allosteric modulation activity at human M4 receptor expressed in CHO cells co-expressing Gqi5 protein assessed as potentiation of EC20 acetyl choline-induced response by calcium mobilization assay; assay type: functional, cell-based; conditions: for pEC50: read-out: EC50; in short: as §1
T5 sequence (P08173 whole entry): T1 sequence (whole entry)

[10] = Drug metabolism in cryopreserved human hepatocytes assessed as secondary alcohol 18 formation; assay type: ADME, cell-based, Hepatocyte
[11] = Intrinsic clearance in rat microsomes; assay type: ADME, Microsome
In short: (§3)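 Hepatic microsomal intrinsic clearance, from which predicted hepatic clearance was derived. Single experiment (n=1) run in triplicate.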

[12] = Intrinsic clearance in human microsomes; assay type: ADME, Microsome; in short: as §3
[13] = target: T6, Muscarinic acetylcholine receptor M5 (Homo sapiens) (UniProt P08912); assay: Positive allosteric modulation activity at human M5 receptor
T6 sequence (whole entry): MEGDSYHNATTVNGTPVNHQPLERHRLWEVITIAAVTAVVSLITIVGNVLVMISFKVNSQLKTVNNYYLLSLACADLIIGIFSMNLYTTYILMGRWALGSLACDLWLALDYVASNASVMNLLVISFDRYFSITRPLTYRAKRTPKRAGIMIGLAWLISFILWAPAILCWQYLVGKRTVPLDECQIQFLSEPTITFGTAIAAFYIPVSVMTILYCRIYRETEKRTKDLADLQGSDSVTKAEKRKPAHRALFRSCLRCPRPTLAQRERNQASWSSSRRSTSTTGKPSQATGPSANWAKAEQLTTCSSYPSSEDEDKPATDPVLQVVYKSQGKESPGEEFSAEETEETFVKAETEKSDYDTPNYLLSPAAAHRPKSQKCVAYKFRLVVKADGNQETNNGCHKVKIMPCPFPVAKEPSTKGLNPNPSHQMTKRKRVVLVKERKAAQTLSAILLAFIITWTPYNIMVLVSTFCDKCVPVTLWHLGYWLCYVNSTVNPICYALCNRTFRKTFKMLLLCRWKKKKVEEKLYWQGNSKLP

[14] = Drug level in cryopreserved human hepatocytes treated with (3-amino-4,6-dimethylthieno[2,3-b]pyridin-2-yl)(pyridin-4-yl)methanone assessed as compound formation; assay type: ADME, cell-based, Hepatocyte
[15] = Drug level in cryopreserved rat hepatocytes treated with (3-amino-4,6-dimethylthieno[2,3-b]pyridin-2-yl)(pyridin-4-yl)methanone assessed as compound formation; assay type: ADME, cell-based, Hepatocyte

## Cc1cc(C)c2c(N)c(C(=O)c3ccncc3)sc2n1
[1]
  Kp at 0.25 h: 0.83 to 6.95
[2]
  %max: 71%
Cytochrome P450 1A2
  inhibition (INH): Active
Cytochrome P450
  inhibition (INH): Not Active
[3]
  Ratio EC50: 4 to 7
[4]
  pEC50: 5.65
[5]
  Drug metabolism: Metabolite_Detected
[6]
  fraction unbound: 0.005 to 0.18
[7]
  fraction unbound: 0.005 to 0.18
[8]
  %max: 64%
[9]
  pEC50: 6.23
[10]
  Drug metabolism: Metabolite_Detected

## Cc1nc2sc(C(=O)c3ccccc3)c(N)c2c(C)c1C
[11]
  CLint scaled: 2070 mL/min/kg
[2]
  %max: 76 to 76.8%
[12]
  CLint scaled: 429 mL/min/kg
[4]
  pEC50: 6.84 to 7.12
[4]; read-out: pEC50 (converted)
  EC50: 145 nM
[13]
  Activity: inactive
[6]
  fraction unbound: 0.007
[7]
  fraction unbound: 0.008
[8]
  %max: 71 to 80.5%
[9]
  pEC50: 6.86 to 6.92
[9]; read-out: pEC50 (converted)
  EC50: 138 nM

## Cc1cc(C)c2c(N)c(C(O)c3ccncc3)sc2n1 (configuration not stated)
[14]
  Drug metabolism: Metabolite_Detected
[15]
  Drug metabolism: Metabolite_Detected
[4]
  pEC50: < 5.00
[9]
  pEC50: < 5.00
